# Most compounds without a hit are left out; they make up all but 1.5% or so of the library.
# CXCR6 inh: CXCR6 receptor inhibitors, primary screen, cell-based, beta-arrestin, luminescence, CHO-K1 PathHunter, 1536-well. 360,000 compounds, 0.36% hits. C-X-C chemokine receptor type 6 (Homo sapiens), O00574. inhibition, % at 20 µM; in the data active = inhibition above about 34%, passing the limit was not always enough;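 note: antagonist mode with CXCL16 agonist at 10 nM final; 0% = 10 nM CXCL16 with DMSO and 100% = unstimulated wells without agonist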
# APJ antag: antagonists of human apelin receptor APJ, primary screen, CHO-K1 cells, beta-arrestin complementation, luminescence; P35414; inhibition, % at 20 µM; 330,000 compounds, 0.32% hits; AID 2521, 2010;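 active = inhibition above about 40% at 20 µM, limit read from the data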;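 note: cells challenged with 10 nM apelin-13 agonist together with compound; plate controls were apelin-13 plus DMSO wells for no effect and DMSO wells lacking apelin-13 for full effect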
# CCR6 antagonist: CCR6 receptor antagonists, primary screen, cell-based, CHO-K1, luminescence, beta-arrestin, uHTS. CHO-K1 CCR6 PathHunter beta-arrestin, CCL20-stimulated. 340,000 compounds, 0.49% hits. C-C chemokine receptor type 6 (Homo sapiens), P51684. AID 493098, 2011. inhibition, % at 20 µM;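 active = compounds whose inhibition of the agonist-driven luminescence signal at 20 µM reaches about 50%, limit read from the data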;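 note: cells stimulated with CCL20 at 14 nM final; plate controls were DMSO with CCL20 for no effect and DMSO without agonist for full effect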
# EBI2 antag: EBI2 receptor antagonists, beta-arrestin recruitment, primary screen, cell-based, luminescence, 7a,25-OHC stimulation, uHTS | AID 651636, 2012 | inhibition, % at 5 µM | 360,000 compounds, 0.81% hits | G-protein coupled receptor 183 (Homo sapiens), P32249 | 7a,25-OHC stimulated; in the data active = inhibition above about 38%;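 note: enzyme fragment complementation signal reports receptor beta-arrestin coupling in cells; 0% = agonist plus DMSO wells and 100% = wells without agonist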
# Target sequence (P32249 whole entry, looked up, the tested form may be a part): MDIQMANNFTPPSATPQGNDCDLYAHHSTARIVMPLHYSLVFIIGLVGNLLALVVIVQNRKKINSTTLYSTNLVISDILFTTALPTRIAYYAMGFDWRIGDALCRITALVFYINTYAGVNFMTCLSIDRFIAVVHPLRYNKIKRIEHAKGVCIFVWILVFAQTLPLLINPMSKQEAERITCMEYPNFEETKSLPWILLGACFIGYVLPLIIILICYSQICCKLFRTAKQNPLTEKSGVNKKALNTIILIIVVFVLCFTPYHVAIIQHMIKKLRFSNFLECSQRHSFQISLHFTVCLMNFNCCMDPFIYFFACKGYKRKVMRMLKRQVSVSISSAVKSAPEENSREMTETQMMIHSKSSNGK
# APJ agonist: agonists of human apelin receptor APJ, primary screen, CHO-K1 cells, PathHunter beta-arrestin, luminescence; 0% DMSO wells, 100% apelin; activation, % at 20 µM; 330,000 compounds, 0.11% hits;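 active = activation more than six SD over the plate average, tested at 20 µM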;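 note: 0% = DMSO alone and 100% = apelin-13 at 10 nM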
#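 Test system – PathHunter CHO-K1 APJ (AGTRL-1) beta-arrestin reporter cells · Input – 1000 cells/well · Compound – single test compound dose, 20 µM final, 1% DMSO · Times – compound stimulation 90 min at 25 °C, detection 60 min · Technique – beta-gal luminescence · Read-out basis – APJ–arrestin association signal · Control set – negative DMSO alone, positive Apelin-13 at 10 nM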
# EBI2 antag conf: EBI2 antagonist hit retest, beta-arrestin, confirmation, cell-based, single concentration, luminescence, 7a,25-OHC stimulation; shares compounds with EBI2 antag; 7a,25-OHC antagonism; inhibition, % at 5 µM; AID 651997, 2013; 2,400 compounds, 29% hits;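 active = inhibition of at least 50%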
# EBI2 agonist: EBI2 agonist activity of antagonist hits, confirmation, counter-screen for EBI2 antagonist project, cell-based, single concentration, agonist mode, luminescence; EBI2-expressing cells, 60 min; 0% vehicle, 100% 7α,25-dihydroxycholesterol control; shares compounds with EBI2 antag; activation, % at 5 µM; 2,400 tested, under 10 active; AID 652000, 2013;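 active = activation of at least 50%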
# bGal counter: E. coli beta-galactosidase enzyme inhibition, confirmation, counter-screen for EBI2 antagonist project, biochemical, luminescence, single concentration; shares compounds with EBI2 antag; AID 652176, 2013; inhibition, % at 5 µM; 2,400 compounds, 1% hits; purified beta-galactosidase, luminescent Galacton Star, 15 min;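 active = replicate-average signal at least 3 plate SD below neutral wells, shown as high inhibition, flagging enzyme-inhibiting false positives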;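 note: 0% = DMSO wells with enzyme and 100% = wells lacking enzyme; higher means stronger loss of beta-gal luminescence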
# * = called active by the depositor; . = no result given.
SMILES,CXCR6 inh,APJ antag,CCR6 antagonist,EBI2 antag,APJ agonist,EBI2 antag conf,EBI2 agonist,bGal counter
CN(c1ccc(C(=O)N2CCN(Cc3ccc4c(c3)OCO4)CC2)cc1)S(C)(=O)=O,-3,-11,5,-4,-1,.,.,.
Cc1cc(C)c(OCC(=O)N2CC=C(c3ccccc3)CC2)c(C)c1,1,2,2,60*,-2,71*,4,-3
CCOc1cc(S(=O)(=O)N2CC=C(c3ccc(F)cc3)CC2)c(OCC)cc1-n1cnnn1,10,5,8,6,-8,.,.,.
Cc1ccc(CNC(=O)C2CCC(CNS(=O)(=O)c3cccs3)CC2)cc1 (stereo not drawn),9,14,4,66*,-2,28,-1,-9
COc1ccc(N2CCN(C(=O)c3csc4ccccc34)CC2)cc1,-2,9,15,53*,-4,39,0,10
COc1ccc(OCC(=O)N2CCN(C(=O)c3ccc(F)cc3)CC2)cc1,8,8,7,79*,0,65*,1,5
Cc1ccc2c(C)c(C(=O)N3CCN(Cc4ccc5c(c4)OCO5)CC3)oc2c1C,0,2,-4,44*,-3,16,2,5
O=C(CCn1cnc2ccccc21)N/N=C/C=C/c1ccccc1,-4,6,8,46*,1,52*,1,5
CCCC(C)NC(=O)COc1ccc(Sc2ccc(OCC(=O)NC(C)CCC)cc2)cc1 (stereo not drawn),4,-7,21,43*,3,27,2,-2
COc1cc2cnc(-c3ccccc3)c(C(=O)c3ccc(F)cc3)c2cc1OC,0,5,14,9,0,.,.,.
COc1cccc(-c2cc3nc(-c4ccccc4)cc(N4CCCC(O)C4)n3n2)c1 (stereo not drawn),-4,-7,1,47*,-1,23,0,-14
O=C(c1ccc([N+](=O)[O-])cc1)N1CCN(Cc2ccccc2)CC1,-2,2,8,16,-3,.,.,.
O=C(Nc1cccc(OC(F)(F)F)c1)c1ccc(-c2cccnc2)c2ccoc12,-2,.,.,38*,.,29,-1,-15
CC(=O)OCC1OC(n2cc(F)c(=O)[nH]c2=O)C(OC(C)=O)C1OC(C)=O (stereo not drawn),-5,6,14,-11,-4,.,.,.
COc1cc(C=C2C(=O)c3ccccc3C2=O)cc(OC)c1OC,20,17,7,-10,-2,.,.,.
COc1cccc2sc(Nc3nc(-c4cc5ccccc5oc4=O)cs3)nc12,15,.,24,46*,.,20,-1,-10
CCOC(=O)c1ccc(-n2cnc(-c3ccc([N+](=O)[O-])cc3)c2)cc1,-4,.,.,50*,.,20,0,7
O=C(COc1ccc([N+](=O)[O-])cc1)N1CCN(c2nnc(-c3ccccc3)c3ccccc23)CC1,11,11,6,68*,-2,36,-1,13
CC(C)NC(=O)C1CCN(C(=O)c2ccc(-c3ccccc3)cc2)CC1,-3,6,18,44*,-5,42,-2,-20
O=C(/C=C/c1ccccc1)N1CCN(c2cccc(Cl)n2)CC1,2,5,10,91*,-2,82*,0,-20
O=C(c1ccc(Cl)cc1)n1c(NCc2ccccc2)n[nH]c1=S,5,-12,6,6,-5,.,.,.
COc1cccc(C(=O)c2c(-c3ccccc3)ncc3cc(OC)c(OC)cc23)c1,3,.,27,85*,.,56*,0,-14
CC(=O)N1CCOc2ccc(S(=O)(=O)N3CCC(C(=O)NCc4ccc(Cl)cc4)CC3)cc21,-6,.,.,90*,.,80*,2,1
C/C(N)=C(/C#N)C(=O)COC(=O)[C@@H](NC(=O)c1ccccc1Cl)C(C)C,-6,8,0,2,-4,.,.,.
CCC(=O)/C=C1/Sc2ccc(OC)cc2N1CCO,0,3,20,0,-3,.,.,.
SMILES,CXCR6 inh,APJ antag,CCR6 antagonist,EBI2 antag,APJ agonist,EBI2 antag conf,EBI2 agonist,bGal counter
CC1(C)CC(=O)c2c(S(C)(=O)=O)sc(Br)c2C1,-10,-6,-5,-35,6,.,.,.
COc1ccc2c(c1)cc1c(=O)n(CC(=O)NCCCOC(C)C)nc(C)n12,-11,-6,6,-3,1,.,.,.
CCc1ccc(C(=O)COC(=O)CNC(=O)Cc2ccccc2)cc1,-5,-1,-2,9,-3,.,.,.
CCOc1ccc(C2=CC(=O)C[C@H](c3ccc(OC)cc3)C2)cc1,-4,-5,3,77*,-1,48,-1,-7
Cc1cnc(C(=O)OCC(=O)c2ccc[nH]2)cn1,-3,10,1,5,-5,.,.,.
CNC(=S)N1N=C(c2ccc(C)cc2)CC1c1ccc(Cl)cc1 (stereo not drawn),7,13,-2,73*,1,62*,-1,-6
COc1ccccc1C(=O)Nc1ccc(Cc2ccncc2)cc1,-14,-4,11,1,.,.,.,.
O=C(CN1CCN(C(=O)C2CCN(C(=O)/C=C/c3ccccc3)CC2)CC1)Nc1ccccc1Cl,5,11,11,88*,0,56*,1,6
O=C(COc1ccc(Br)cc1F)N1CCN(c2ncccn2)CC1,3,6,1,46*,-2,27,0,6
COC(=O)c1nnn(CC(=O)Nc2cc(Cl)ccc2C)c1C(=O)OC,-8,-2,-4,-15,-3,.,.,.
Cc1cccc(OCC(=O)N2CCC3(CC2)CC(=O)c2ccccc2O3)c1,-2,10,7,31,-1,.,.,.
COC(=O)c1ccc2c(=O)n(CCCN3CCOCC3)c(=S)[nH]c2c1,0,11,3,3,1,.,.,.
Clc1ccc(-c2nnc(CSc3nnc(-c4cccs4)n3Cc3ccccc3)o2)cc1,5,16,8,88*,1,60*,1,4

# Screening data: PubChem BioAssay, Sanford-Burnham Center for Chemical Genomics
